Screening data deposited in PubChem BioAssay by several laboratories.
Compounds with a hit are over-represented: about 9.4% of the library has one in this group of screens.
Lmaj promast – inhibitors of Leishmania major promastigote growth. inhibition, % at 10 µM. Leishmania major promastigotes, resazurin fluorescence viability. AID 1063. actives 9% (n = 200,000); in the data active = inhibition above about 50%;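 also: promastigotes grown with compound for 44 hours at 28 °C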
Beta cell apopt – beta cell apoptosis inhibition; actives 0.8% (n = 300,000); protection from apoptosis, % (test concentration not listed); INS-1E cytokine-induced death, ATP luminescence, 48 h; percent of positive-control rescue, neutral wells zero; AID 435005;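 active = Every replicate reaches about 75%, or at least half do and their mean reaches it too, limit read from the data; inconclusive = At least half of replicates reach the limit but their mean does not; inactive = Under half of replicates reach the limit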;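 also: 0% = cytokine-treated negative control wells and 100% = positive control rescue; higher means more ATP so stronger rescue from cytokine killing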
CSC inhib – cancer stem cell inhibition | cancer stem cell-like cells viability, luminescence | inhibition, % at 7.5 µM | actives 1.1% (n = 300,000); in the data active = inhibition above about 75%; inconclusive = no clear call, values can overlap the other calls; tested in HMLE shEcad cells
T cruzi repl – T. cruzi replication inhibition; actives 1.4% (n = 300,000); AID 1885; inhibition, % (no concentration beside the values); T. cruzi beta-gal in NIH3T3, luminescence, 90 h;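 active = mean inhibition across valid replicates above about 55%, limit read from the data; inconclusive = mean below that limit but half or more replicates reach it; inactive = mean below it, under half of replicates reach it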;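 also: signal also drops with host cell toxicity which is not excluded here; 0% = plate median of DMSO wells and 100% = zero luminescence signal; higher percent means less beta-gal luminescence so fewer parasites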
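System – NIH/3T3 host cells with β-galactosidase reporter T. cruzi · Doses – single 50 nL compound addition per well in DMSO · Reagent – 5000 T. cruzi trypomastigotes/well · Medium – Low-serum DMEM with 2% FBS · Timing – ≥90 h infection period, 3 h prior cell attachment · Evaluation – parasite load inhibition, % · Technique – GalScreen luminescence, 60 min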
SKKanGAS inh – inhibitors of SKKanGAS S. pyogenes growth in kanamycin (SK-promoter or general growth effect). BacTiter-Glo, 6 h. inhibition, % at 7.5 µM. actives 1.3% (n = 300,000);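 active = mean replicate score, as percent of positive control median, at least 50; inconclusive = mean below 50 but one replicate at or above 50; inactive = mean and every replicate below 50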;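 also: strain carries kanamycin resistance gene driven by streptokinase promoter and grows in 40 µg/ml kanamycin; loss of luminescence reflects streptokinase promoter inhibition or plain growth inhibition; 0% = median of DMSO wells and 100% = positive control at its reference dose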
Mdm2-MdmX inh – human Mdm2/MdmX binding inhibition; O15151+Q00987; SaOS-2 split-luciferase Mdm2/MdmX complementation, luminescence; inhibition, % at 8 µM; actives 3% (n = 330,000);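 active = inhibition of at least 50% at 8 µM in the primary screen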
Target sequence (O15151 whole entry, looked up): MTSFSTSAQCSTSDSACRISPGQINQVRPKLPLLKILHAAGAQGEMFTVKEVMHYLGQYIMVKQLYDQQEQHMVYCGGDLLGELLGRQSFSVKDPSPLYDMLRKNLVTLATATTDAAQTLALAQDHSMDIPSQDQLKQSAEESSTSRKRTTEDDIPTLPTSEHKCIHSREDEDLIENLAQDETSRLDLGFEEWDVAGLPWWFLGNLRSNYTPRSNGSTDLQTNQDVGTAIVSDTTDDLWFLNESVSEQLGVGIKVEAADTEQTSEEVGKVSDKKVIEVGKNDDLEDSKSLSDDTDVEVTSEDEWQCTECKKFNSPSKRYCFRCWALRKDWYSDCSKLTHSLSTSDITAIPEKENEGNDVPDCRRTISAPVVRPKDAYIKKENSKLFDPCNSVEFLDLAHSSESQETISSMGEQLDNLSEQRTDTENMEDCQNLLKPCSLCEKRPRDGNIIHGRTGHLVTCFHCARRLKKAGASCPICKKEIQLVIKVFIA
Target sequence (Q00987 whole entry, looked up): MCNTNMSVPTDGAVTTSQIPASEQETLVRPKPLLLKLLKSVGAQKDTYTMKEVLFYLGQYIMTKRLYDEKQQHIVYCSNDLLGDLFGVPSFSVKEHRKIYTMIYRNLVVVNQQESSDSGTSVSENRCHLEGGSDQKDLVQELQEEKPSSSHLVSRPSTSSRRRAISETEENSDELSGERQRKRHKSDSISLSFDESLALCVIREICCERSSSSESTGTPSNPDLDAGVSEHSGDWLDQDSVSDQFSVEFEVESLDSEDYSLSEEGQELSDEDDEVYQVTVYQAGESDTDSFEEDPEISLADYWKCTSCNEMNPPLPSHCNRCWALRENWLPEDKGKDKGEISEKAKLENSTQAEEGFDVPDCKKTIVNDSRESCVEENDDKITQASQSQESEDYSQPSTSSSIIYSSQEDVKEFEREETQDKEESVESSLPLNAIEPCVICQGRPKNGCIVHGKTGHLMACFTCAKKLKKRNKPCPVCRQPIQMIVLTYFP
L major 1uM – blocks Leishmania major promastigote growth at 1 uM, repeat screen | inhibition, % at 1 µM | AID 1258 | L. major promastigote growth, resazurin fluorescence, 48 h | actives 13% (n = 1,100) | shares compounds with Lmaj promast;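 active = inhibition above about 50% in both repeat tests, limit read from the data; inconclusive = one repeat under the set limit, the other over it; inactive = both repeats under the set limit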
An asterisk follows results filed as active; ? = inconclusive; . = not tested or not shown.

SMILES	Lmaj promast	Beta cell apopt	CSC inhib	T cruzi repl	SKKanGAS inh	Mdm2-MdmX inh	L major 1uM
CN(C)S(=O)(=O)c1cccc(NC(=O)c2cc(-c3cccs3)nn2-c2ccccc2)c1	8	6	27	24	6	4	.
Cc1c([N+](=O)[O-])ccc(S(=O)(=O)N2CCC(C(N)=O)CC2)c1C	84*	-6	3	-7	5	2	-9
N#Cc1cc2sc3nnc(-c4ccncc4)n3c2cc1C#N	54*	1	-14	-1	-2	11	17
Cc1nn(-c2ccccc2)c(C)c1/C=N/NC(=O)c1cc(O)cc(O)c1	.	1	-3	-13	1	16	.
COc1ccc(CC2NCCC3(O)CCCCC23)cc1 (stereo not given)	68*	3	22	14	-8	16	-7
Cc1cc(OCCN2CCCCC2)nc2ccccc12	89*	-2	-10	13	-2	-20	-2
Cc1ccc(Nc2nc(C)c(CCC(C)C)c(=O)[nH]2)cc1	20	7	25	29	7	-11	.
COc1cccc(/C=N/n2c(SC)nnc2-c2ccccc2)c1OC	84*	4	14	8	0	20	22
O=C(CCC(=O)Nc1cccc([N+](=O)[O-])c1)N/N=C/c1cccs1	.	4	6	.	.	12	.
CCN(C(=O)COC(=O)c1ccc(=O)n(Cc2ccccc2)n1)C1CCS(=O)(=O)C1 (stereo not given)	.	.	.	.	.	17	.
O=C(NCc1ccco1)c1cccc(NS(=O)(=O)c2cccc(F)c2)c1	58*	0	-5	-5	1	-9	-13
Nc1ccc(Oc2ccc([N+](=O)[O-])cc2[N+](=O)[O-])cc1	56*	7	-4	12	1	14	7
Cc1cccc(NC(=O)C2CCN(S(=O)(=O)c3cccc4nonc34)CC2)c1	.	-5	-8	7	6	1	.
Cn1c(NC2CCCCC2)c(N=O)c(=O)n(C)c1=O	-8	-8	-9	-8	-4	9	.
COc1ccc([N+](=O)[O-])cc1NC(=O)c1ccc(-n2nc(C)cc2C)cc1	-7	.	4	-15	-1	25	.
C[C@H](NC(=O)c1ccc2ccccc2c1)C(=O)N1CCC2(CC1)NCCc1[nH]cnc12	.	-4	-8	11	-7	14	.
COc1cccc(NC(=O)c2cncs2)c1	.	.	-2	2	-6	0	.
Cc1c(=O)n(OCc2ccccc2F)c2ccccc2[n+]1[O-]	73*	4	-11	-5	-2	-19	-19
CC1=NN(/C(=N\c2nnc(C)s2)Nc2ccc(C(C)(C)C)cc2)[C@H](c2ccc(C)cc2)S1	64*	12	52	57*	58*	37	29
O=C(C1CCN(S(=O)(=O)c2ccccc2)CC1)N1CCc2ccccc21	.	5	-18	19	-4	12	.
O=C(N/C(=C\c1ccccc1)C(=O)N1CCOCC1)c1ccccc1Br	.	-5	-6	-11	1	17	.
COc1ccc(/C(C)=N/OCC(=O)N2CC3(C)CC2CC(C)(C)C3)cc1 (stereo not given)	63*	-4	37	13	-4	.	-6
CC/C(C)=N\Nc1nc(-c2cc3cc(OC)ccc3oc2=O)cs1	.	7	20	5	7	-55	.
Cc1cc(-c2ccccc2)cc(-c2ccccc2)[n+]1C	59*	10	-10	.	.	16	7
CN1CCCC1CCNC1C2CC3CC(C2)CC1C3 (stereo not given)	53*	1	9	27	3	15	-18
SMILES	Lmaj promast	Beta cell apopt	CSC inhib	T cruzi repl	SKKanGAS inh	Mdm2-MdmX inh	L major 1uM
COc1ccccc1C(=O)NCCC(=O)Nc1nc2ccccc2[nH]1	.	-10	5	-4	-16	42	.
Cc1nc(NCc2ccc3c(c2)OCO3)c2oc3ccccc3c2n1	7	-13	5	-21	2	11	.
Cn1c(CN2CCCC2)nc2cc(NS(=O)(=O)c3ccc(Cl)cc3)ccc21	99*	0	-15	16	-2	8	-11
Cc1ccccc1OCC(=O)NCCCNC(=O)c1ccccn1	.	.	-6	12	-4	32	.
O=C(c1ccc(C(F)(F)F)cc1)N1CCC(=O)N(C(COCc2ccc(C(F)(F)F)cc2)Cc2ccccc2)CC1 (stereo not given)	24	2	34	19	20	15	.
N#C/C(C(=O)N1CCCCC1)=C1/N=C(N)c2ccccc21	61*	-3	-7	-19	-4	21	-5
CC1(C)Cc2ccccc2-c2nnc(-c3ccc4ccccc4n3)n21	62*	3	-16	18	8	6	57*
O=C(Nc1cccc(S(=O)(=O)N2CCCCC2)c1)C1=NN(c2ccccc2)C(=O)CC1	.	9	.	.	.	16	.
COCCS(=O)(=O)N(Cc1ccc(Br)cc1)[C@@H](C)C(=O)OC	.	.	.	.	.	3	.
CCOc1ccc(N(CC)S(=O)(=O)c2ccc3c(c2)oc(=O)n3C)cc1	57*	-3	7	3	1	-4	-12
Cc1cc(C)c(C#N)c(SCC(=O)c2ccccc2)n1	100*	5	0	?	4	14	40
CCC[n+]1c(C)sc2c3c(ccc21)CCCC3	100*	15	8	.	.	7	35
Clc1ccc(-c2csc(N3CCN(c4ccccc4)CC3)n2)cc1	-5	-5	1	7	2	-4	.
CCC[C@H]1COCCS(=O)(=O)N1Cc1ccc(Br)cc1	.	-3	1	9	3	21	.
Cc1cc(C)c2cc(C=O)c(Cl)nc2c1	58*	7	-3	0	.	50	-7
Brc1cccc(-c2n[nH]c(-c3ccccc3)n2)c1	57*	7	-2	22	0	-93	0
CCCS(=O)(=O)c1c(S(=O)(=O)CCC)c2c3ccccc3ccn2c1C(=O)OC	82*	2	12	51	9	3	0
COc1ccc2c3c(cccc13)NN=C2C	101*	.	.	.	.	.	98*
CC1=Nc2cccc3cccc(c23)N1C	85*	2	-20	1	-1	9	-18
COc1cc(NC(C)CCCN)c2ncccc2c1Oc1ccccc1 (stereo not given)	101*	-4	-8	?	4	36	101*
Nc1nonc1C(=O)N/N=C/c1cccc([N+](=O)[O-])c1	54*	-2	-12	-8	-4	7	1
CCCCN1C[C@H](C)[C@@H](CC(=O)NCc2ccccc2)C1=O	.	-6	-11	-14	6	9	.
Cc1ccccc1OCC(=O)Nc1cc(S(=O)(=O)N2CCOCC2)ccc1N1CCCC1	.	-7	5	.	.	10	.
